# Sampled rows, rich in hits. Any-hit rate of the full collection: about 1%.
# Yeast growth tox: Inhibitors of S. cerevisiae growth, toxicity | growth inhibition, % at 25 µM (by protocol) | S. cerevisiae wild-type growth, A595 turbidity, 16 h | AID 685 | actives 0.3% (n = 30,000);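 active = mutant and wild-type yeast strains alike exhibit over 30% growth inhibition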
#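 Incubation: 16 h growth with compound, 30 °C; Material: S. cerevisiae wild-type or eIF2Bepsilon-R284H mutant strain; Signal: turbidity measured as absorbance at 595 nm; Medium: YPD yeast growth medium; Measure: growth inhibition (%) versus cell controls and blanks; Doses: 25 µM single dose.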
# Yeast eIF2B: modulators of yeast eIF2B activity. S. cerevisiae eIF2B-epsilon R284H, GCN4-lacZ luminescence. inhibition, % at 25 µM (by protocol). actives 0.91% (n = 27,000). AID 688;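 active = mutant luminescence inhibited past about 50% while wild type luminescence and mutant growth stay under set limits, limit read from the data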
#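 Assay system: yeast eIF2B-epsilon R284H mutant carrying GCN4–beta-galactosidase fusion / Buffer or medium: YPD / Incubation: 16 h growth with compound at 30 °C, 90 min Beta-Glo step / Detection: Beta-Glo luminescence after Z-buffer lysis, growth by 595 nm absorbance / Read-out: % inhibition of reporter signal and growth versus controls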
# Hits are given with their value; – = inactive; · = no result given.
SMILES,Yeast growth tox,Yeast eIF2B
CC1=CC(=O)C=C(C)C1=NOS(=O)(=O)c1ccccc1,76.9,·
O=C1c2ccccc2S(=O)(=O)N1CC1CC(c2ccccc2)=NO1 (stereo not given),42.1,–
CC(=O)c1cccc(-n2nnnc2SCC(=O)Nc2ccccc2N2CCCCC2)c1,–,–
C=C(C)C1Cc2c(C)nn(-c3cc(C)c4ccccc4n3)c2C1 (stereo not given),–,–
C=CCn1c(SCC(=O)Nc2sccc2C(N)=O)nc2ccccc2c1=O,–,–
O=C(Cc1ccccc1)N1CCN(C(=O)c2cccs2)CC1,·,–
CC1=C(C#N)C(c2cccnc2)C2=C(CC(c3ccc(Cl)cc3)CC2=O)N1 (stereo not given),–,–
CC1(C)NC(=O)N(CCOCCOc2cccc(Oc3ccccc3)c2)C1=O,–,–
Cc1nn(CC#N)c(=O)n1-c1ccc(F)cc1,–,–
COc1ccccc1C1CC(c2ccccc2)Nc2ncnn21 (stereo not given),–,–
Cc1cccc(NC(=O)C(NS(=O)(=O)c2ccc3c(c2)CCC(=O)N3)c2ccccc2)n1 (stereo not given),–,–
CC(Oc1ccc(Cl)cc1Cl)c1nc(-c2ccc(NC(=O)c3ccccn3)cc2)no1 (stereo not given),–,–
Cc1nc(N)c(C#N)c(-c2ccccc2)c1C,–,–
COc1cc(/C=C(/C(=O)c2cccs2)c2nc3ccccc3[nH]2)cc(OC)c1O,–,·
CN1CCN(CCC(=O)Nc2ccc3c(c2)OCO3)CC1,–,55.6
CC(C)(C)C(=O)Cn1c(=N)n(Cc2ccccc2Cl)c2ccccc21,–,·
O=C(COC(=O)CNS(=O)(=O)c1ccccc1)Nc1ccc(Cl)cn1,–,·
NC1=NC(c2cn(-c3ccccc3)nc2-c2cccs2)n2c(nc3ccccc32)N1 (stereo not given),–,–
CCOC(=O)N1CCN(C(=O)c2ccc(NC(=O)CC)cc2)CC1,–,–
c1ccc2c(N3CCCC3)nc(-c3ccncc3)nc2c1,·,–
CCN(C(=O)COC(=O)c1[nH]c(C)c(C(C)=O)c1C)C1CCS(=O)(=O)C1 (stereo not given),–,–
Cc1ccc(N2C(=O)C3C4C=CC(C4)C3C2=O)cc1C (stereo not given),–,–
CCn1c(NCc2ccccc2Cl)nc2ccccc21,–,–
CC(C)C(NC(=O)c1ccccc1)C(=O)NC1=NCCS1 (stereo not given),–,52.3
CCOC(=O)C1=C(C)NC(C)=C(C(=O)OCC)C1C(=O)OCC(=O)N1CCc2ccccc2C1,–,58.7
SMILES,Yeast growth tox,Yeast eIF2B
CCOC(=O)CSc1nc2c(c(=O)[nH]c(=O)n2C)n1C/C=C(/C)Cl,–,–
CCOC(=O)Cn1c(=O)c2c(nc3n2CCN3Cc2ccccc2)n(C)c1=O,–,53.1
C=CCc1cccc(CNc2nc3ccccc3n2C(C)C)c1O,–,63.0
CCOC(=O)C1=C(C)C(c2ccccc2O)NC(=O)N1 (stereo not given),–,·
CCOC(=O)Cn1nc(-c2ccc(F)cc2)oc1=O,–,–
CCCOC(=O)CSC1=C(C#N)C(c2ccccc2OC)C(C#N)C(=O)N1 (stereo not given),–,–
CC(C)c1ccc2c(c1)C1(NN=C(c3ccccc3)S1)C(=O)N2 (stereo not given),–,–
COc1ccc2c(c1)CCc1c(C(=O)NCc3cccnc3)noc1-2,–,60.0
Cn1c(=O)c2c(nc(SCC(=O)N3CCc4ccccc43)n2Cc2ccc(F)cc2)n(C)c1=O,–,–
N#Cc1c(/N=C/c2cc(Br)cs2)sc2c1CCC2,–,60.1
CCN(CC)CCn1c2ccccc2c2cnc(N)c(C#N)c21,–,–
Cc1ccc(N2CC(C(=O)Nc3ccccc3C(=O)NC3CCCCC3)CC2=O)cc1C (stereo not given),–,54.0
COC(=O)c1cc2occc2n1CC(=O)Nc1cc(OC)cc(OC)c1,–,–
Cc1ccc(C)c(N(CC(=O)NCCC2=CCCCC2)S(C)(=O)=O)c1,–,–
CC(NC(=O)c1cccs1)C(=O)NC1=NCCS1 (stereo not given),·,–
CCCS(=O)(=O)N1CCN(C(=O)COc2ccc(OC)cc2)CC1,–,·
CCc1ccc(C(=O)/C=C/c2ccc([N+](=O)[O-])o2)cc1,65.8,·
COc1cc2c(cc1OC)-c1nnc(-c3ccco3)n1C1(CCCC1)C2,·,–
CCOC(=O)c1cc(C(O)(C(F)(F)F)C(F)(F)F)c(/N=C/N(C)C)o1,–,–
Cc1cc(C(=O)COC(=O)C2=NNC(=O)CC2)c(C)n1-c1cccc(C(F)(F)F)c1,–,–
CC(CC(=O)Nc1nc2ccccc2[nH]1)c1ccccc1 (stereo not given),–,–
COc1cccc(/C=C/C(=O)c2c(O)cc(C)oc2=O)c1O,33.9,–
CC(C)CNC(=O)c1cc2nc(C3CC3)cc(C(F)(F)F)n2n1,–,56.8
CNC(=O)CCn1nc(-c2ccccc2)c2ccccc2c1=O,–,58.9
CCC(=O)N(Cc1cc(=O)[nH]c2ccccc12)c1cccc(C)c1,–,51.2
SMILES,Yeast growth tox,Yeast eIF2B
COc1ccc(CC(=O)Nc2ccc(S(=O)(=O)Nc3cc(C)on3)cc2)cc1,–,–
COC(=O)C1=NN(N=O)C2(CC(=O)N(c3cc(C)cc(C)c3)C2=O)C1 (stereo not given),–,–
CCN(C(=O)c1cc2cccc(OC)c2oc1=O)C1CCCCC1,–,·
CCC(C)N(C(=O)COC(=O)c1[nH]c(C)c(C(C)=O)c1C)C1CCS(=O)(=O)C1 (stereo not given),–,54.5
N#CC(C(=O)OC1CCCCC1)c1nc2ccccc2nc1N1CCOCC1 (stereo not given),–,51.4
CCOC(=O)CN(C(=O)Cn1nnc2ccccc21)C(C(=O)NCCOC)c1ccccc1C (stereo not given),–,–
CC(C)(C)C(=O)C(Cc1ccccc1Cl)n1cncn1 (stereo not given),74.4,–
CCCC(=O)N1CCN(c2nc(CC(C)C)c3c(c2C#N)CCC3)CC1,·,–
Cc1cccc(C)c1NS(=O)(=O)c1c(C)[nH]c(=O)[nH]c1=O,–,–
COc1ccccc1CO/N=C/c1cccn1-c1nccc(N(C)C)c1C#N,–,–
O=C(Nc1ccc2c(c1)OCO2)c1noc2c1CCCCC2,–,–
Cc1ccc(-n2c(C)cc(C3N=C(N)Nc4nc5ccccc5n43)c2C)c(C)c1 (stereo not given),92.3,–
Cn1c(=O)c(=O)n(C)c2cc(S(=O)(=O)N3CCCCCC3)ccc21,–,57.6
COC(=O)c1cc2nc(-c3ccc(OC)cc3)cc(C(F)(F)F)n2n1,–,–
Cc1c(/C=C(\C#N)c2nn(-c3ccccc3)c(N)c2C#N)c2ccccc2n1Cc1ccc(F)cc1,–,–

# Screening data deposited in PubChem BioAssay by PCMD.
